Assay results gathered from unrelated publications.
Compare with care: the assays were run in different laboratories.
BCHE: Cholinesterase (BCHE, Equus caballus, UniProt P81908)
MAP2K3: Dual specificity mitogen-activated protein kinase kinase 3 (MAP2K3, Homo sapiens, UniProt P46734)

Structure (SMILES) | target | effect on | action | method | tested at | quantity | result
C[C@]12CC[C@@H]3c4ccc(OC(=O)N(CCCl)CCCl)cc4CC[C@H]3[C@@H]1CC[C@@H]2OP(=O)(O)O | Tyrosine-protein phosphatase non-receptor type 11 (PTPN11, Homo sapiens, UniProt Q06124) | binding |  | SPR |  | koff | 0.02 s⁻¹
Cn1cc(-c2cc(F)cc(N3CCn4c(cc5c4CCCC5)C3=O)c2CO)cc(Nc2ccc(N3CCN(C4COC4)CC3)cn2)c1=O | SRSF protein kinase 2 (SRPK2, Homo sapiens, UniProt P78362) | enzyme activity | inhibitor |  | 0.1 µM | inhibition | 3%
COc1cccc(CN2CCC(CN3Cc4cc(OC)c(OC)cc4C3=O)CC2)n1 | BCHE | enzyme activity | inhibitor | Ellman | 1 µM | inhibition | -2%
CCN(CC)CCCC[C@H](NC(=O)[C@H](CC(C)C)NC(=O)[C@H](C)NC(=O)[C@H](Cc1ccccc1)NC(=O)c1ccc(C(C)(C)C)cc1)C(=O)N[C@@H](CO)C(=O)OC | Transcription initiation factor TFIID subunit 1-like, BD2 (TAF1L, Homo sapiens, UniProt Q8IZX4) | thermal stability |  | DSF | 25 µM | ΔTm | 0.72 °C
Cc1nn(C)cc1-c1nc2c(N3CCN(Cc4ccc(Cl)cc4)CC3)c(Cl)cnc2[nH]1 | Mitogen-activated protein kinase kinase kinase 6 (MAP3K6, Homo sapiens, UniProt O95382) | binding |  | competition with immobilised ligand | 1 µM | remaining binding | 100%
COc1ncccc1-c1cnn2ccc(N3CCN(C(=O)OC(C)C)CC3)nc12 | MAP2K3 | binding |  | competition with immobilised ligand | 1 µM | remaining binding | 80%
COc1cc2c(cc1OC)C(=O)N(CC1CCN(Cc3ccccc3)CC1)C2 | BCHE | enzyme activity | inhibitor | Ellman | 1 µM | inhibition | -4.8%
C#Cc1n[nH]c2c(-c3cn([C@@H](C)c4ccccn4)c(=O)[nH]c3=O)cc(F)cc12 | BDNF/NT-3 growth factors receptor (NTRK2, Homo sapiens, UniProt Q16620) | enzyme activity | inhibitor |  | 0.1 µM | inhibition | 3.7%
COc1cc2c(cc1OC)C(=O)N(CC1CCN(Cc3ccsc3)CC1)C2 | BCHE | enzyme activity | inhibitor | Ellman | 1 µM | inhibition | -6.1%
Nc1ncc(-c2nc(N3CCOCC3)nc(N3CCOCC3)n2)c(C(F)F)n1 | MAP2K3 | binding |  | competition with immobilised ligand | 10 µM | remaining binding | 78%
